ChEMBL document CHEMBL4477170, “Tricyclic Acylphloroglucinols from Hypericum lanceolatum and Regioselective Synthesis of Selancins A and B” (J Nat Prod, 2016)
Activity calls are given as the source filed them. The calls are words filed in the database; no cut-off is given here.

Key:
PC-3 = test: Cytotoxicity against human PC3 cells assessed as cell growth inhibition at 10 uM by XTT assay; assay type: functional, cell-based
Outline: (§1)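 Modified XTT assay on HT-29 colon and PC-3 prostate cancer cell lines, measuring growth inhibition; isolated compounds tested up to 10 μM.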

HT-29 = test: Cytotoxicity against human HT-29 cells assessed as cell growth inhibition at 10 uM by XTT assay; assay type: functional, cell-based; outline: as §1

Row | Structure (SMILES) | growth inhibition (GI) (PC-3) | growth inhibition (GI) (HT-29)
1 | CC(C)C(=O)c1c(O)c2c(c3c1OC(C)(C)C=C3)OC(C)(C)[C@@H](O)C2=O | inactive | inactive
2 | CC[C@H](C)C(=O)c1c(O)c2c(c3c1OC(C)(C)C=C3)OC(C)(C)[C@@H](O)C2=O | inactive | inactive
3 | CC(C)C(=O)c1c(O)c2c(c3c1OC(C)(C)C=C3)OC(C)(C)[C@H](O)[C@@H]2O (relative stereo) | inactive | inactive
4 | CC(C)C(=O)c1c(O)c2c(c3c1OC(C)(C)C(O)C3)OC(C)(C)C=C2 (stereo not drawn) | inactive | inactive
5 | CC[C@H](C)C(=O)c1c(O)c2c(c3c1OC(C)(C)C(O)C3)OC(C)(C)C=C2 (stereo partly drawn) | inactive | inactive
6 | CC[C@H](C)C(=O)c1c(O)c2c(c3c1OC(C)(C)C=C3)OC(C)(C)[C@H](O)C2 | inactive | inactive
7 | CC[C@H](C)C(=O)c1c(O)c2c(c3c1OC(C)(C)C=C3)OC(C)(C)C=C2 | inactive | inactive
8 | CC(C)=CCC/C(C)=C/COc1cc(O)c2c(c1)C(=O)c1cc(C)cc(O)c1C2=O | inactive | inactive
9 | CC(C)C(=O)c1c(O)c2c(c3c1OC(C)(C)C=C3)OC(C)(C)C=C2 | inactive | inactive
